Assay results published in PMC3060938 (Clinical cancer research : an official journal of the …, 2011).
Several values for one entry are separate records, joined by “and”; a condition that tells them apart may be missing. Equal values may be shown once.

Legend:
[1] = Plasma pharmacokinetics of 17-DMAG by HPLC-MS, non-compartmental analysis; format: in vivo, human
Procedure, shortened: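 Sampled in course 1: pre-dose, at 30 and 60 min into the 1-h infusion, then 5 min to 96 h after infusion end. Heparinised blood held on ice, spun 252g for 5 min at 4°C, plasma kept at −80°C. Drug measured by validated HPLC-MS. Non-compartmental analysis with constant infusion input. Dose proportionality of AUC and Cmax assessed by linear regression.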

HSP90 [2] = assay: Western blotting of HSP72, CDK4 and ERBB2 in paired tumor biopsies; format: in vivo, human
Procedure, shortened: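 Tumour biopsies were taken before and 24 h after the first weekly 1-h IV dose, snap frozen and stored at −80 °C; five paired biopsies per cohort were planned. Lysates were western blotted for HSP72, CDK4 and ERBB2, with GAPDH loading control and HT29 positive control. Each band was scored 0-5 against pre-treatment; a one-point change counted. Signature: HSP72 induction plus CDK4 and/or ERBB2 depletion. Two blinded assessors verified results.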

[3] = Phase I dose escalation of weekly IV 17-DMAG: toxicity; format: in vivo, human
Procedure, shortened: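 Weekly 1-h IV infusion, continuous, in 4-week cycles, of drug diluted to 0.1-1.0 mg/mL in 0.9% saline or 5% dextrose. Accelerated titration escalation from 2.5 mg/m2, up to 106 mg/m2. AEs graded by NCI-CTCAE v3.0. DLT assessed over the first 28 days. Cohorts expanded to 6 after DLT. MAD defined as ≥2/6 with DLT; MTD as the prior level with ≤1/6.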

HSP90 [4] = assay: Western blotting of HSP72, CDK4 and LCK in patients' PBMC; format: in vivo, human
Procedure, shortened: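 Blood drawn pre-dose, at end of infusion and 1, 8, 24, 48 and 96 h post-dose, plus 24 h after the fifth weekly infusion. PBMC isolated by Ficoll-Hypaque and stored at −80°C. Lysates blotted for HSP72, CDK4 and LCK, with GAPDH as loading control. Each time-point visually compared with pre-treatment and scored 0-5 against a positive control.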

advanced solid tumors = assay: Tumor response; format: in vivo, human
HSP72 = HSP72 in PBMC and plasma by ELISA; format: in vivo, human
Procedure, shortened: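 Human patients with advanced solid tumours received a weekly 1-h IV infusion of the test compound, given at 0.1-1.0 mg/mL in 0.9% saline or 5% dextrose. Blood was drawn pre-dose and 24 h post-dose. PBMC were Ficoll-Hypaque separated and stored at −80 °C. HSP72 was measured in PBMC (fmole/μg protein) and plasma (fmole/ml). Each cohort's mean change was compared with the first cohort's by one-tailed t-test (p ≤ 0.05).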

[5] = test system: NCI 60 human tumor cell line panel; conditions: read-out: Mean IC50, no reference given; cited from earlier work

SMILES: CO[C@H]1/C=C\C=C(/C)C(=O)NC2=CC(=O)C(NCCN(C)C)=C(C[C@@H](C)C[C@H](OC)[C@H](O)[C@@H](C)/C=C(\C)[C@@H]1OC(N)=O)C2=O [17-DMAG, 17-dimethylaminoethylamino-17-demethoxygeldanamycin]
- Half life ([1]; dose 40.0 mg/m^2, 1 hr IV infusion, 3 patients): 21.5 ± 4.3 (19.7) hr
- Half life ([1]; dose 80.0 mg/m^2, 1 hr IV infusion, 8 patients): 27.8 ± 7.1 (25.4) hr
- Cmax ([1]; human, intravenous, 80 mg/m2): 2680 nM
- Vd ([1]; human, intravenous, 80 mg/m2): 385 L
- clearance ([1]; human, intravenous, 80 mg/m2): 315 mL/min
- AUC ([1]; human, iv, 2.5 mg/m^2): 0.581 ± 0.236 µM·h
- Cmax ([1]; human, iv, 2.5 mg/m^2): 64.1 ± 19.7 nM
- clearance ([1]; human, iv, 2.5 mg/m^2): 218 mL/min
- half-life ([1]; human, iv, 2.5 mg/m^2): 25.2 ± 12.9 h
- AUC ([1]; human, iv, 5 mg/m^2): 0.864 ± 0.651 µM·h
- Cmax ([1]; human, iv, 5 mg/m^2): 85.4 ± 55.2 nM
- clearance ([1]; human, iv, 5 mg/m^2): 858 mL/min
- half-life ([1]; human, iv, 5 mg/m^2): 18.4 ± 7.5 h
- AUC ([1]; human, iv, 20 mg/m^2): 3.73 ± 2.04 µM·h
- Cmax ([1]; human, iv, 20 mg/m^2): 480 ± 176 nM
- clearance ([1]; human, iv, 20 mg/m^2): 345 mL/min
- half-life ([1]; human, iv, 20 mg/m^2): 28.7 ± 14.2 h
- AUC ([1]; human, iv, 40 mg/m^2): 6.51 ± 3.22 µM·h
- Cmax ([1]; human, iv, 40 mg/m^2): 957 ± 248 nM
- clearance ([1]; human, iv, 40 mg/m^2): 322 mL/min
- AUC ([1]; human, iv, 80 mg/m^2): 12.7 ± 2.87 µM·h
- Cmax ([1]; human, iv, 80 mg/m^2): 2680 ± 1320 nM
- clearance ([1]; human, iv, 80 mg/m^2): 315 mL/min
- AUC ([1]; human, iv, 106 mg/m^2): 32.3 ± 16.3 µM·h
- Cmax ([1]; human, iv, 106 mg/m^2): 3750 ± 1370 nM
- clearance ([1]; human, iv, 106 mg/m^2): 213 mL/min
- half-life ([1]; human, iv, 106 mg/m^2): 24.7 ± 1.8 h
- HSP90 inhibition in tumor (HSP90 [2]; 106 mg/m^2, single set of samples): confirmed
- Patients with HSP90 inhibition detected in tumor (HSP90 [2]; 24 hrs after 80mg/m^2): 3/5
- Tumors with HSP72 induced (HSP90 [2]; 24 hrs after 80mg/m^2): 4/5
- Tumors with client protein depletion (CDK4 or ERBB2) (HSP90 [2]; 24 hrs after 80mg/m^2): 3/5
- Treatment related death ([3]; 106mg/m^2): one treatment related death
- Patients with dose limiting toxicity (DLT) ([3]; 106 mg/m^2 weekly IV): 2/4
- ALP (hepatic), adverse events related to 17-DMAG ([3]; Grade 1): 2
- ALT (hepatic), adverse events related to 17-DMAG ([3]; Grade 1): 2
- AST (hepatic), adverse events related to 17-DMAG ([3]; Grade 1): 4
- Alopecia, adverse events related to 17-DMAG ([3]; Grade 1): 2
- Anorexia, adverse events related to 17-DMAG ([3]; Grade 1): 1
- Blurred vision, adverse events related to 17-DMAG ([3]; Grade 1): 2
- Dehydration, adverse events related to 17-DMAG ([3]; Grade 1): 1
- Depression, adverse events related to 17-DMAG ([3]; Grade 1): 1
- Diarrhea, adverse events related to 17-DMAG ([3]; Grade 1): 5
- Dizziness, adverse events related to 17-DMAG ([3]; Grade 1): 1
- Dry eye, adverse events related to 17-DMAG ([3]; Grade 1): 1
- Dry mouth, adverse events related to 17-DMAG ([3]; Grade 1): 3
- Eosinophilia, adverse events related to 17-DMAG ([3]; Grade 1): 1
- Fever, adverse events related to 17-DMAG ([3]; Grade 1): 2
- Hand foot syndrome, adverse events related to 17-DMAG ([3]; Grade 1): 1
- Heartburn, adverse events related to 17-DMAG ([3]; Grade 1): 1
- High protein, adverse events related to 17-DMAG ([3]; Grade 1): 1
- Hypergylcaemia, adverse events related to 17-DMAG ([3]; Grade 1): 2
- Hypertension, adverse events related to 17-DMAG ([3]; Grade 1): 3
- Hyperuricaemia, adverse events related to 17-DMAG ([3]; Grade 1): 1
- Hypocalcaemia, adverse events related to 17-DMAG ([3]; Grade 1): 1
- Hypokalaemia, adverse events related to 17-DMAG ([3]; Grade 1): 2
- Hyponatraemia, adverse events related to 17-DMAG ([3]; Grade 1): 3
- Limb edema, adverse events related to 17-DMAG ([3]; Grade 1): 2
- Low eosinophils, adverse events related to 17-DMAG ([3]; Grade 1): 1
- Low hematocrit, adverse events related to 17-DMAG ([3]; Grade 1): 1
- Low red cell count, adverse events related to 17-DMAG ([3]; Grade 1): 1
- Low urea, adverse events related to 17-DMAG ([3]; Grade 1): 1
- Lymphopenia, adverse events related to 17-DMAG ([3]; Grade 1): 2
- Muscle spasm, adverse events related to 17-DMAG ([3]; Grade 1): 1
- Nausea, adverse events related to 17-DMAG ([3]; Grade 1): 5
- Neuropathy, adverse events related to 17-DMAG ([3]; Grade 1): 1
- Nightmares, adverse events related to 17-DMAG ([3]; Grade 1): 1
- Ocular surface disease, adverse events related to 17-DMAG ([3]; Grade 1): 2
- Oliguria, adverse events related to 17-DMAG ([3]; Grade 1): 1
- Pain, Abdomen, adverse events related to 17-DMAG ([3]; Grade 1): 1
- Pain, Headache, adverse events related to 17-DMAG ([3]; Grade 1): 1
- Pain, Joint, adverse events related to 17-DMAG ([3]; Grade 1): 5
- Pain, Limb, adverse events related to 17-DMAG ([3]; Grade 1): 1
- Pain, Myalgia, adverse events related to 17-DMAG ([3]; Grade 1): 2
- Proteinuria, adverse events related to 17-DMAG ([3]; Grade 1): 3
- Raised CK, adverse events related to 17-DMAG ([3]; Grade 1): 1
- Raised amylase, adverse events related to 17-DMAG ([3]; Grade 1): 1
- Raised bilirubin (hepatic), adverse events related to 17-DMAG ([3]; Grade 1): 1
- Raised leucocytes, adverse events related to 17-DMAG ([3]; Grade 1): 1
- Raised neutrophils, adverse events related to 17-DMAG ([3]; Grade 1): 2
- Rash, adverse events related to 17-DMAG ([3]; Grade 1): 1
- Sinus tachycardia, adverse events related to 17-DMAG ([3]; Grade 1): 1
- Thrombocytopenia, adverse events related to 17-DMAG ([3]; Grade 1): 3
- Vivid dreams, adverse events related to 17-DMAG ([3]; Grade 1): 1
- Voice change, adverse events related to 17-DMAG ([3]; Grade 1): 1
- Vomiting, adverse events related to 17-DMAG ([3]; Grade 1): 2
- Weight loss, adverse events related to 17-DMAG ([3]; Grade 1): 1
- ALP (hepatic), adverse events related to 17-DMAG ([3]; Grade 2): 1
- ALT (hepatic), adverse events related to 17-DMAG ([3]; Grade 2): 1
- Anorexia, adverse events related to 17-DMAG ([3]; Grade 2): 1
- Blurred vision, adverse events related to 17-DMAG ([3]; Grade 2): 2
- Diarrhea, adverse events related to 17-DMAG ([3]; Grade 2): 1
- Dry eye, adverse events related to 17-DMAG ([3]; Grade 2): 2
- Eye (herpes simplex), adverse events related to 17-DMAG ([3]; Grade 2): 1
- Fatigue, adverse events related to 17-DMAG ([3]; Grade 2): 2
- Fever, adverse events related to 17-DMAG ([3]; Grade 2): 1
- Keratitis, adverse events related to 17-DMAG ([3]; Grade 2): 2
- Nausea, adverse events related to 17-DMAG ([3]; Grade 2): 1
- Pain, Joint, adverse events related to 17-DMAG ([3]; Grade 2): 2
- Vomiting, adverse events related to 17-DMAG ([3]; Grade 2): 4
- ALT (hepatic), adverse events related to 17-DMAG ([3]; Grade 3): 1
- AST (hepatic), adverse events related to 17-DMAG ([3]; Grade 3): 1
- Acidosis, adverse events related to 17-DMAG ([3]; Grade 3): 1
- Creatinine, adverse events related to 17-DMAG ([3]; Grade 3): 1
- Dehydration, adverse events related to 17-DMAG ([3]; Grade 3): 1
- Diarrhea, adverse events related to 17-DMAG ([3]; Grade 3): 1
- Fatigue, adverse events related to 17-DMAG ([3]; Grade 3): 1
- Hyponatraemia, adverse events related to 17-DMAG ([3]; Grade 3): 1
- Lymphopenia, adverse events related to 17-DMAG ([3]; Grade 3): 1
- Thrombocytopenia, adverse events related to 17-DMAG ([3]; Grade 3): 1
- γGT (hepatic), adverse events related to 17-DMAG ([3]; Grade 3): 1
- AST (hepatic), adverse events related to 17-DMAG ([3]; Grade 4): 1
- Hypotension, adverse events related to 17-DMAG ([3]; Grade 4): 1
- Renal failure, adverse events related to 17-DMAG ([3]; Grade 5): 1
- Tolerability ([3]; doses ≤ 80mg/m^2): well tolerated
- Maximum tolerated dose (MTD) ([3]; weekly IV, patients with advanced solid tumors): 80 mg/m^2
- Recommended Phase II dose ([3]; weekly, IV): 80 mg/m^2
- Dose at which transient HSP72 induction (< 24 hours) was detected in PBMCs (HSP90 [4]): ≥ 5 mg/m^2
- Dose at which CDK4 depletion was demonstrated in PBMC (HSP90 [4]; some patients): ≥ 80 mg/m^2
- Time on treatment before PD (advanced solid tumors; patient with CRPC and complete response, 5mg/m^2 escalated to 20mg/m^2): 124 weeks
- Best tumor response (advanced solid tumors; patient with CRPC, 5mg/m^2 escalated to 20mg/m^2, confirmed by CT and PSA): complete response
- Time on study with stable disease (advanced solid tumors; patient with CRPC, 20mg/m^2): 59 weeks
- Time on study with stable disease (advanced solid tumors; patient with chondrosarcoma, 5mg/m^2 escalated to 20mg/m^2): 28 weeks
- Time on study with stable disease (advanced solid tumors; patient with clear cell renal cancer, 80mg/m^2): 76 weeks
- Time on treatment before PD (advanced solid tumors; patient with metastatic melanoma and partial response, 40mg/m^2): 159 weeks
- Best tumor response (advanced solid tumors; patient with metastatic melanoma, 40mg/m^2): partial response
- Patients with progressive disease (PD) (advanced solid tumors; twenty patients evaluable, all dose levels): Nine
- Mean plasma HSP72 change between dose levels (HSP72; 24 hours after 17-DMAG, compared with first dose cohort): did not differ
- Dose at which HSP72 induction was detected in PBMC (HSP72; ELISA (DELFIA), 24 hours after 17-DMAG): ≥ 20 mg/m^2
- Mean HSP72 plasma level post 17-DMAG (HSP72; all other patients (without DLT)): 86 ± 140 fmol/mL
- Highest HSP72 plasma levels post 17-DMAG (HSP72; the 2 patients with DLT (106 mg/m^2), individual values): 1250 fmol/mL and 5610 fmol/mL
- IC50 [5]: 63 nM
